Experimental data: ChEMBL document CHEMBL3769349, “Antiretroviral (HIV-1) activity of azulene derivatives” (Bioorg Med Chem, 2016)
The source made the active and inactive calls.

Columns and labels:
[1] = tested on: Human immunodeficiency virus 1; assay: Antiretroviral activity against HIV-1 based virus like particles infected in U2OS cells assessed as Gluc activity at highest non-toxic concentration; type: functional
[2] = Cytotoxicity against human U2OS cells assessed as cell viability at highest non-toxic concentration
[3] = Cytotoxicity against human U2OS cells; type: cell-based
Outline: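 Cytotoxicity measured by real-time impedance monitoring (xCELLigence RTCA DP) in U2OS cells kept in IMDM with 10% FBS and Pen/Strep. Compounds tested at several concentrations. Viability compared with 0.5% DMSO vehicle-treated cells. Highest non-toxic concentration defined as the level lowering viability by less than 20%.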

[4] = Selectivity index, ratio of CC50 for human U2OS cells to IC50 for HIV-1 based virus like particles infected in U2OS cells; type: functional
[5] = Cytotoxicity against human TZM-bl cells; type: cell-based
[6] = tested on: Human immunodeficiency virus 1; assay: Antiretroviral activity against HIV-1 based virus like particles infected in U2OS cells; type: functional, organism-based; details: Human immunodeficiency virus 1, U2OS
[7] = tested on: Human immunodeficiency virus 1; assay: Antiretroviral activity against HIV-1 infected in TZM-bl cells after 48 hrs by luciferase assay; details: Human immunodeficiency virus 1, TZM-bl
[8] = Selectivity index, ratio of CC50 for human TZM-bl cells to IC50 for HIV-1 infected in TZM-bl cells; type: functional
[9] = biological target: Human immunodeficiency virus type 1 reverse transcriptase (Human immunodeficiency virus 1) (UniProt Q72547); assay: Inhibition of recombinant HIV-1 reverse transcriptase at 500 uM using 234 nt long RNA template after 10 mins by liquid scintillation analysis
Outline: (§1)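 Cell-free DNA polymerase assay with recombinant HIV-1 reverse transcriptase (1 unit). Nucleotides: dATP/dGTP/dTTP, cold dCTP and [³³P]dCTP. Enzyme and compound preincubated 10 min at room temperature. Synthesis started with annealed 234-nt RNA template/18-nt DNA primer. Filter-bound radioactivity counted by liquid scintillation. DMSO served as negative control.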

[10] = biological target: Human immunodeficiency virus type 1 reverse transcriptase (Human immunodeficiency virus 1, UniProt Q72547); assay: Inhibition of recombinant HIV-1 reverse transcriptase using 234 nt long RNA template after 10 mins by liquid scintillation analysis; outline: as §1

Cc1ccnc2c1NC(=O)c1cccnc1N2C1CC1 [NEVIRAPINE] gave an Activity [1] of 0.01%.

Molecule CCOC(=O)c1ncc(-c2ccc3cccccc2-3)cc1F has an Activity [1] of 80% and a viability [2] of 86%.

N#Cc1cccc(-c2ccc3cccccc2-3)c1 showed an Activity [1] of 63% and a viability [2] of 80%.

Cc1ccc(C(C)C)cc2c(C)ccc1-2 [GUAIAZULEN] showed an Activity [1] of 48% and a viability [2] of 106%.

For O=C(O)c1cccc(-c2cc(Cl)c3cccccc2-3)c1, the Activity [1] was 103% and the viability [2] was 92%.

CCOC(=O)c1ccc(-c2cc(C(=O)OCC)c3cccccc2-3)o1 gave an Activity [1] of 70% and a viability [2] of 83%.

Cc1cc(S(=O)(=O)[O-])c2c(C)ccc(C(C)C)cc1-2.[Na+] [SODIUM GUALENATE] gave an Activity [1] of 154% and a viability [2] of 91%.

For CCOC(=O)c1c(O)cc2cccccc1-2, the CC50 [3] was 344 µM, the “Ratio CC50/IC50” value [4] was 34.1 and the CC50 [5] was 260 µM. For the same molecule, the Activity [1] was 6.4%, the viability [2] was 89% and the IC50 [6] was 10.1 µM.

In the case of CCOC(=O)c1ccc2cccccc1-2, the Activity [1] is reported as 52%, the viability [2] is reported as 85% and the IC50 [6] is reported as over 75 µM.

For Oc1cc2cccccc-2c1, the IC50 [7] was 8.5 µM, the CC50 [3] was 26.8 µM and the “Ratio CC50/IC50” value [4] was 12.2. It also gave a CC50 [5] of 60 µM, an Activity [1] of 51% and a viability [2] of 80%. The “Ratio CC50/IC50” value [8] was 7 and the IC50 [6] was 2.2 µM.

In the case of Clc1cc(Br)c2cccccc1-2, the Activity [1] is reported as 32% and the viability [2] is reported as 101%.

In the case of c1ccc(-c2cc(-c3ccccc3)c3cccccc2-3)cc1, the Activity [1] is reported as 124% and the viability [2] is reported as 80%.

Clc1c2cccccc-2c(Cl)c1-c1cncnc1 gave an Activity [1] of 141% and a viability [2] of 80%.

For CCOC(=O)c1c2cccccc-2c(C(=O)OCC)c1O, the IC50 [7] was 20 µM, the CC50 [3] was 72.2 µM and the “Ratio CC50/IC50” value [4] was 16.4. For the same molecule, the inhibition [9] was “Active”, the CC50 [5] was 65 µM and the Activity [1] was 3.5%. For the same molecule, the viability [2] was 80%, the IC50 [10] was 104 µM and the “Ratio CC50/IC50” value [8] was 3. The IC50 [6] was 4.4 µM.

Clc1cc(-c2ccncc2)c2cccccc1-2 showed an Activity [1] of 36% and a viability [2] of 80%.

Work on Brc1cc(Br)c2cccccc1-2 yielded an Activity [1] of 36% and a viability [2] of 96%.

In the case of Clc1cc(-c2ccccc2)c2cccccc1-2, the Activity [1] is reported as 94% and the viability [2] is reported as 88%.

In the case of Clc1cc(N2CCOCC2)c2cccccc1-2, the Activity [1] is reported as 98% and the viability [2] is reported as 80%.
